Several values for one entry are separate records, joined by “and”; a condition that tells them apart may be missing. Equal values may be shown once.
Experiments:
[1] = Maximal concentration in dogs after intravenous administration; settings: dog, in vivo
Canis familiaris [2] = species on record: Canis familiaris; experiment: Blood level was measured in […] at 0.004 dose; type: functional, Canis lupus familiaris
Mus musculus [3] = species on record: Mus musculus; experiment: Percentage toxicity measured as loss of righting reflex.; type: organism-based; settings: in vivo
Method in brief: (§1)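 Mice (groups of 10) were dosed sc with drug in 0.9% saline and watched for 20 min for overt toxicity (ataxia, convulsions, loss of righting reflex, death) before chloroform exposure.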

Canis familiaris [4] = species on record: Canis familiaris; experiment: (§2) Total dose of the compound; type: functional, Canis lupus familiaris
Method in brief: (§3)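 Adult female dogs (6.7–14.5 kg) had two-stage ligation of the left anterior descending coronary artery the day before testing. After control ventricular rate, % ectopic beats and mean arterial pressure were recorded, the drug (HCl salt, isotonic solution) was infused iv without anesthesia at 0.1, 0.5 or 1.0 (mg/kg)/min, mostly 0.5. Infusion continued until the arrhythmia was abolished or cardiovascular/CNS toxicity appeared. Cumulative dose is given in mmol/kg; toxicity included convulsion and P-R prolongation ≥25%.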

Canis familiaris [5] = experiment: Ventricular rate was measured in anesthetized dog at 0.014 dose; type: functional, Canis lupus familiaris, Heart; settings: in the assay text read “unanesthetized dog” for “anesthetized dog”
Method in brief: as §3

Mus musculus [6] = experiment: Protection against chloroform induced arrhythmias in mice after subcutaneous administration at 100 mg/kg dose.; type: functional
Method in brief: (§4)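 Groups of 10 unanesthetized mice got sc injection of drug in 0.9% saline. After 20 min observation they were placed one by one in chloroform-vapor-saturated air. When breathing stopped, the thorax was opened and the heart inspected by eye; coordinated ventricular contractions counted as protected.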

[7] = Volume of distribution was measured at given dose of 29 umol/kg; type: ADME, organism-based; settings: in vivo
Method in brief: (§5)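 In dogs given iv infusions, blood samples were alkaline-extracted (pH 10.3) into methylene chloride and derivatized with heptafluorobutyrylimidazole. Concentrations were measured by GC-FID against an internal standard using standard curves. Clearance was total dose ÷ blood-level AUC (zero to infinity), and volume of distribution was clearance ÷ elimination rate constant.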

[8] = Percentage toxicity measured as death of mice.; type: organism-based; set-up: concentration or dose not given beside the values; settings: mouse, in vivo; read-out: Death
Mus musculus [9] = species on record: Mus musculus; experiment: Percentage toxicity measured as convulsions.; type: organism-based; settings: in vivo
Method in brief: as §1

Canis familiaris [10] = experiment: MABP value was measured in anesthetized dog at given dose; type: functional, Canis lupus familiaris
[11] = Volume of distribution was measured at given dose of 25 umol/kg; type: ADME, organism-based; settings: in vivo
Method in brief: as §5

[12] = Maximal concentration in dogs after 29 umol/kg intravenous dose; settings: dog, in vivo
Canis familiaris [13] = experiment: Ventricular rate was measured in anesthetized dog at 0.004 dose; type: functional, Canis lupus familiaris, Heart; settings: in the assay text read “unanesthetized dog” for “anesthetized dog”
Method in brief: as §3

Canis familiaris [14] = species on record: Canis familiaris; experiment: as §2; type: functional, Canis lupus familiaris; remark: listed apart in the source
Method in brief: as §3

Canis familiaris [15] = species on record: Canis familiaris; experiment: Ventricular rate was measured in […] at 0.028 dose; type: functional, Canis lupus familiaris, Heart
Method in brief: as §3

Canis familiaris [16] = experiment: Blood level was measured in anesthetized dog at 0.014 dose; type: functional, Canis lupus familiaris
Canis familiaris [17] = experiment: % ectopic beats was measured in anesthetized dog at 0.028 dose; type: functional, Canis lupus familiaris, Heart; settings: in the assay text read “unanesthetized” for “anesthetized”
Method in brief: (§6)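 Adult female dogs (6.7–14.5 kg) had the left anterior descending coronary artery ligated in two stages the day before testing. Dogs were unanesthetized. Ectopic beats (% of ventricular rate) and mean arterial pressure were read at maximal antiarrhythmic effect against the cumulative dose.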

Canis familiaris [18] = experiment: % ectopic beats was measured in anesthetized dog at 0.014 dose; type: functional, Canis lupus familiaris, Heart; settings: in the assay text read “unanesthetized” for “anesthetized”
Method in brief: as §6

[19] = Total body clearance was measured at given dose; type: ADME
Method in brief: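 Blood levels came from the iv-infused dogs, measured by GC-FID after methylene chloride extraction and heptafluorobutyryl derivatization with an internal standard. Total body clearance was total dose divided by the blood-level AUC (zero to infinity); volume of distribution was clearance divided by the elimination rate constant.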

Canis familiaris [20] = experiment: % ectopic beats was measured in unanesthetized dog at 0.004 dose
Mus musculus [21] = experiment: Protection against chloroform induced arrhythmias was measured in mice after sc administration at given dose; type: functional
Method in brief: as §4

Mus musculus [22] = species on record: Mus musculus; experiment: Percentage toxicity measured as ataxia.; type: organism-based; settings: in vivo
Method in brief: as §1

Canis familiaris [23] = experiment: MABP value was measured in anesthetized dog at 0.21+/-0.19 dose.; type: functional, Canis lupus familiaris
Mus musculus [24] = experiment: Ataxia was measured in mice after sc administration at given dose.; type: functional
Method in brief: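 Mice in groups of 10 received drug sc in 0.9% saline and were watched 20 min for overt toxicity before chloroform exposure. At least three doses were given.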

Canis familiaris [25] = species on record: Canis familiaris; experiment: The dose at which toxicity was measured.; type: organism-based, Canis lupus familiaris; settings: dog, in vivo
Method in brief: as §3

Canis familiaris [26] = experiment: % ectopic beats was measured in anesthetized dog at 0.21+/-0.19 dose; 4+/-3; type: functional, Canis lupus familiaris, Heart
Mus musculus [27] = experiment: Protection against chloroform induced arrhythmias was measured in mice after sc administration at given dose.; type: functional; settings: Mus musculus, sc; read-out: ED50
Method in brief: as §4

Canis familiaris [28] = experiment: Ventricular rate was measured in anesthetized dog at 0.21+/-0.19 dose; type: functional, Canis lupus familiaris, Heart; settings: in the assay text read “unanesthetized” for “anesthetized”
Method in brief: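 Adult female dogs (6.7–14.5 kg) had ventricular arrhythmias from two-stage ligation of the left anterior descending coronary artery the day before. Ventricular rate (bpm) was read at maximal antiarrhythmic effect against cumulative dose.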

SMILES: CCN(CC)CCCN1C(=O)CC2(CCCc3ccc(O)cc32)C1=O (centres undefined)
- Cmax [1]: 31 µM
- Blood level (Canis familiaris [2]): 0.019 uM ml-1
- Loss of righting reflex (Mus musculus [3]): 0%
- Dose (Canis familiaris [4]): 29 µM/kg
- Ventricular rate (Canis familiaris [5]): 150 beats min-1
- Protection (Mus musculus [6]): 80%
- Vd [7]: 1.6 L/kg
- mortality [8]: 0%
- Convulsion (Mus musculus [9]): 0%
- MABP (Canis familiaris [10]): 85 mmHg and 125 mmHg
- Vd [11]: 1.58 L/kg
- Cmax [12]: 15 µM
- Ventricular rate (Canis familiaris [13]): 168 beats min-1
- Dose (Canis familiaris [14]): 25 µM/kg
- Ventricular rate (Canis familiaris [15]): 153 beats min-1
- Blood level (Canis familiaris [16]): 0.01 uM ml-1
- Etopic beats (Canis familiaris [17]): 6%
- Etopic beats (Canis familiaris [18]): 0%
- ClB [19]: 6.06 mL/min/kg
- clearance ([19]; ClB): 3.81 mL/min/kg
- Ectopic beats (Canis familiaris [20]): 3%
- ED50 (Mus musculus [21]): 90 µmol/kg
- Ataxia (Mus musculus [22]): 0%

SMILES: CCN(CC)CC(=O)Nc1c(C)cccc1C [LIDOCAINE]
- Loss of righting reflex (Mus musculus [3]): 100%
- MABP (Canis familiaris [23]): 101 mmHg
- Protection (Mus musculus [6]): 100%
- mortality [8]: 0%
- Convulsion (Mus musculus [9]): 100%
- ED50 (Mus musculus [24]): 180 µmol/kg
- Cumulative dose (Canis familiaris [25]): 0.27
- Etopic beats (Canis familiaris [26]): 4%
- ED50 (Mus musculus [27]): 260 µmol/kg
- Ventricular rate (Canis familiaris [28]): 133 beats min-1
- Ataxia (Mus musculus [22]): 100%
